Measured values published in ChEMBL document CHEMBL3244405, “Imidazo[4,5-f]quinolines. 4. Synthesis and anthelmintic activity of a series of imidazo[4,5-f]quinolin-9-ols” (J Med Chem, 1978).
Active and inactive are the calls of the source. The rule behind the calls is not given here.

Assays:
Rodentolepis nana [1] = experiment: Anthelmintic activity against Hymenolepis nana infected in mouse assessed as reduction in worm burden at 50 mg/kg bid for 5 days relative to control; assay type: functional; set-up: scale not given: the % may be the effect or the level left
Method in brief: (§1)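 Mice carried the tapeworm *H. nana* and were dosed at 300, 100, 50, 25, 10, 5 or 2.5 mg/kg. Activity was read as percent reduction in worm burden, and significance was tested by Mann-Whitney U test. The rest of the procedure follows an earlier publication.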

Rodentolepis nana [2] = experiment: Anthelmintic activity against Hymenolepis nana infected in mouse assessed as reduction in worm burden at 100 mg/kg bid for 5 days relative to control; assay type: functional; set-up: scale not given: the % may be the effect or the level left; method in brief: as §1
Rodentolepis nana [3] = experiment: Anthelmintic activity against Hymenolepis nana infected in mouse assessed as reduction in worm burden at 25 mg/kg bid for 5 days relative to control; assay type: functional; method in brief: as §1
Rodentolepis nana [4] = experiment: Anthelmintic activity against Hymenolepis nana infected in mouse assessed as reduction in worm burden at 300 mg/kg bid for 5 days relative to control; assay type: functional; set-up: scale not given: the % may be the effect or the level left; method in brief: as §1
Canis familiaris [5] = experiment: Toxicity in beagle dog assessed as emesis at 50 to 150 mg/kg, po; assay type: organism-based, Canis lupus familiaris; set-up: dose 50-150 mg/kg, route oral; details: in vivo
Method in brief: (§2)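 Beagles infected with *T. pisiformis*, aged from puppies to 2–3 years, received single oral doses of 50–150 mg/kg body weight. Readouts were worm clearance plus observation for emesis and other untoward clinical signs.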

Moniezia = experiment: Anthelmintic activity against Moniezia species infected in sheep assessed as complete parasite clearance at 50 mg/kg for 3 days administered as drench solution; assay type: functional, organism-based; set-up: dose 50 mg/kg
Method in brief: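 Sheep were naturally infected. Drug was mixed with water and sonified to a creamy consistency, then given as a drench. Animals were sacrificed 3 days after dosing and the intestines were examined for worms.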

Syphacia obvelata [6] = experiment: Anthelmintic activity against Syphacia obvelata infected in mouse assessed as reduction in worm burden at 10 mg/kg bid for 5 days relative to control; assay type: functional; set-up: scale not given: the % may be the effect or the level left
Rodentolepis nana [7] = experiment: Anthelmintic activity against Hymenolepis nana infected in mouse assessed as reduction in worm burden at 10 mg/kg bid for 5 days relative to control; assay type: functional; set-up: scale not given: the % may be the effect or the level left; method in brief: as §1
Taenia pisiformis = experiment: Anthelmintic activity against Taenia pisiformis infected in beagle dog assessed as complete parasite clearance at 50 to 150 mg/kg, po after 10 days; assay type: functional, organism-based; method in brief: as §2
Taenia crassiceps = experiment: Anthelmintic activity against Taenia crassiceps infected in beagle dog assessed as complete parasite clearance at 100 mg/kg after 9 days; assay type: functional, organism-based; set-up: dose 100 mg/kg
Method in brief: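 Dogs received a recently isolated *T. crassiceps* strain as 40 cysts per dog, taken from mice and given perorally in gelatin capsules to young beagles. On day 37, drug was given in gelatin capsules, three dogs per test. Dogs were sacrificed 9 days after treatment, and intestinal scolices were counted as worms recovered at necropsy.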

Canis familiaris [8] = experiment: Toxicity in beagle dog assessed as untoward clinical signs at 50 to 150 mg/kg, po; assay type: organism-based, Canis lupus familiaris; set-up: dose 50-150 mg/kg, route oral; details: in vivo; method in brief: as §2
Rodentolepis nana [9] = experiment: Anthelmintic activity against Hymenolepis nana infected in mouse assessed as reduction in worm burden at 2.5 mg/kg bid for 5 days relative to control; assay type: functional; set-up: scale not given: the % may be the effect or the level left; method in brief: as §1
Rodentolepis nana [10] = experiment: Anthelmintic activity against Hymenolepis nana infected in mouse assessed as reduction in worm burden at 5 mg/kg bid for 5 days relative to control; assay type: functional; set-up: scale not given: the % may be the effect or the level left; method in brief: as §1
Syphacia obvelata [11] = experiment: Anthelmintic activity against Syphacia obvelata infected in mouse assessed as complete parasite clearance at 50 mg/kg bid for 5 days; assay type: functional, organism-based; set-up: dose 50 mg/kg
Mus musculus = experiment: Toxicity in mouse infected with Hymenolepis nana at 300 mg/kg bid for 5 days; assay type: organism-based; set-up: dose 300 mg/kg; details: in vivo, 120 h

SMILES: Cc1cc(O)c2c(ccc3nc(-c4ccccc4Cl)[nH]c32)n1
- Activity (Rodentolepis nana [1]): 75%
- Activity (Rodentolepis nana [2]): 100%
- Activity (Rodentolepis nana [3]): inactive
- Activity (Rodentolepis nana [4]): 100%

SMILES: Cc1ccc(-c2nc3ccc4nc(C)cc(O)c4c3[nH]2)cc1
- Activity (Rodentolepis nana [2]): inactive
- Activity (Rodentolepis nana [4]): 70%

SMILES: Oc1cc(-c2ccccc2)nc2ccc3nc(-c4ccccc4)[nH]c3c12
- Activity (Rodentolepis nana [1]): 82%
- Activity (Rodentolepis nana [2]): 100%
- Activity (Rodentolepis nana [3]): inactive
- Activity (Rodentolepis nana [4]): 100%

SMILES: Cc1nc2ccc3nc(-c4ccccc4)[nH]c3c2c(O)c1C
- Activity (Rodentolepis nana [1]): 94%
- Activity (Rodentolepis nana [2]): 100%
- Activity (Rodentolepis nana [3]): inactive
- Activity (Rodentolepis nana [4]): 100%

SMILES: Cc1cc(O)c2c(ccc3nc(-c4ccco4)[nH]c32)n1 [FURODAZOLE]
- Activity (Canis familiaris [5]): Toxic
- Activity (Rodentolepis nana [1]): 100%
- Activity (Moniezia): Active
- Activity (Syphacia obvelata [6]): 68%
- Activity (Rodentolepis nana [7]): 75%
- Activity (Taenia pisiformis): Active
- Activity (Taenia crassiceps): Active
- Activity (Canis familiaris [8]): Toxic
- Activity (Rodentolepis nana [2]): 100%
- Activity (Rodentolepis nana [3]): 100%
- Activity (Rodentolepis nana [9]): 35%
- Activity (Rodentolepis nana [10]): 57%
- Activity (Syphacia obvelata [11]): Active
- Activity (Rodentolepis nana [4]): 100%

SMILES: Oc1c2c(nc3ccc4nc(-c5ccccc5)[nH]c4c13)CCC2
- Activity (Rodentolepis nana [1]): 41%
- Activity (Rodentolepis nana [2]): 100%
- Activity (Rodentolepis nana [3]): inactive
- Activity (Rodentolepis nana [4]): 100%

SMILES: CCCCCCOc1ccc(C(=N)N(CCCC)CCCC)c2ccccc12 [BUNAMIDINE]
- Activity (Mus musculus): Toxic
- Activity (Rodentolepis nana [1]): 59%
- Activity (Rodentolepis nana [7]): inactive
- Activity (Rodentolepis nana [2]): 100%
- Activity (Rodentolepis nana [3]): 30%

SMILES: Cc1cc(O)c2c(ccc3nc(-c4ccccc4)[nH]c32)n1
- Activity (Rodentolepis nana [1]): 94%
- Activity (Rodentolepis nana [7]): inactive
- Activity (Rodentolepis nana [2]): 93%
- Activity (Rodentolepis nana [3]): 77%
- Activity (Rodentolepis nana [4]): 100%
